Molecular target: T1, Aromatase (Homo sapiens, UniProt P11511)
T1 sequence (P11511 whole entry): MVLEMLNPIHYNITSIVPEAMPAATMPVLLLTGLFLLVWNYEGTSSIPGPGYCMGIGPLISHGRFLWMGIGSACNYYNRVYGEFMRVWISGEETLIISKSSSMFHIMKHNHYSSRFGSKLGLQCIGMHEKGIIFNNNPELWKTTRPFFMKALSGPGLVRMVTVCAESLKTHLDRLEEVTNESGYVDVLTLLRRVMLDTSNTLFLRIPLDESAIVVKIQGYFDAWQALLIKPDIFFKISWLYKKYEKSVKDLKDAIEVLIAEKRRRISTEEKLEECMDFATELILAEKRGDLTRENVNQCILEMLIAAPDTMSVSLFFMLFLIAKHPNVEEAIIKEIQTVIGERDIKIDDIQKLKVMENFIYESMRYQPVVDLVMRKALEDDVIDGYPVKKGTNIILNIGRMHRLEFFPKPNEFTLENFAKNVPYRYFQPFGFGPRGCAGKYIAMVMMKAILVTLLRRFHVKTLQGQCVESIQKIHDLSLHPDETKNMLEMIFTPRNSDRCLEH
Assay: Inhibition of CYP450 aromatase activity in SK-BR-3 cells
Procedure, shortened: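 Tritium water release assay in intact SK-BR-3 cells. Cells were treated 24 h with compound or 0.1% DMSO vehicle, then the medium was changed and cells were given 100 nM [1β-3H]-androstenedione for 3 h. Protein was precipitated with TCA and the medium chloroform- and charcoal-extracted. Released 3H2O was counted and expressed per million cells (DNA assay). IC50 came from nonlinear regression on five concentrations in triplicate.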

IC50 [µM] | Compound
> 25 | COc1cc([N+](=O)[O-])ccc1NS(C)(=O)=O [N-(2-methoxy-4-nitrophenyl)methanesulfonamide]
> 25 | COc1cc([N+](=O)[O-])ccc1N(C)S(C)(=O)=O [N-methyl-N-(2-methoxy-4-nitrophenyl)methanesulfonamide]

From BindingDB's records for doi:10.1021/jm051126f (The Ohio State University, 2006)
